Data published in PubChem BioAssay AID2465 (Broad Institute, 2010).
Screen size: about 24,000 compounds; fewer than 10 were called active. No stated cut-off is given here; in the data, active means caspase activation above about 5.9%; inconclusive means no clear call, values can overlap the other calls; inactive means below about 2.2%. A selection follows.

experiment: Bcl2-A1 antagonists releasing BIM, apoptosis – cell-based, luminescence, HTS, two replicates, primary screen (AID 2465); details: MEF A1-2A-BIM cells, caspase-Glo luminescence, 3 h; hits give high values; percent of clofoctol response, DMSO zero; concentration not given here
Procedure, shortened: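 Material: mouse embryonic fibroblasts co-expressing A1 and BIM (A1-2A-BIM), primed for A1 dependence / Quantity: 2500 cells/well / Buffer or medium: RPMI-1640 growth medium with 10% FBS / Doses: 50 nL compound per well, pinned / Schedule: 3 h compound exposure at 37 °C / Signal: Caspase-Glo luminescence (DEVD substrate) / Measure: Caspase-3/7 activation, seen as rise in luminescence signal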

Compound | caspase activation
C[C@@H]1CCCCO[C@H](CN(C)Cc2ccccc2)[C@H](C)CN([C@@H](C)CO)C(=O)c2cc(NC(=O)Nc3cccc4ccccc34)ccc2O1 | -0.203% (inactive)
O=C(CCCCCC(=O)Nc1ccccc1O)N/N=C/c1ccc(Br)o1 | 0.454% (inactive)
C[C@H](CO)N1C[C@H](C)[C@H](CN(C)Cc2ccc(C(=O)O)cc2)OCc2cn(nn2)CCCC1=O | 0.235% (inactive)
C[C@@H]1CN([C@@H](C)CO)C(=O)c2cc(NC(=O)Nc3ccccc3)ccc2O[C@@H]1CN(C)Cc1ccccc1 | -0.201% (inactive)
CC(C)NC(=O)N(C)C[C@H]1OCCCC[C@H](C)Oc2ccc(NS(=O)(=O)c3cccs3)cc2C(=O)N([C@H](C)CO)C[C@@H]1C | 1.03% (inactive)
COc1ccc(NC(=O)N(C)C[C@@H]2Oc3ccc(NS(=O)(=O)c4ccc(OC)cc4)cc3CC(=O)N([C@H](C)CO)C[C@H]2C)cc1 | 0.4% (inactive)
COc1ccc(S(=O)(=O)Nc2cccc3c2O[C@@H](CN(C)C(=O)Nc2cccc4ccccc24)[C@H](C)CN([C@@H](C)CO)C3=O)cc1 | -1.43% (inactive)
C[C@H](O)[C@H](O)[C@@H](O)[C@@H](O)/C=N/NC(=O)CCCCCC(=O)Nc1ccccc1O | 0.323% (inactive)
C[C@@H]1CN([C@@H](C)CO)C(=O)c2cc(NC(=O)Cc3ccccc3)ccc2O[C@@H](C)CCCCO[C@H]1CN(C)C(=O)Cc1ccccc1 | 1.05% (inactive)
Cc1noc(C)c1S(=O)(=O)N(C)C[C@@H]1OCCCC[C@H](C)Oc2ccc(NC(=O)Nc3ccc4c(c3)OCO4)cc2C(=O)N([C@H](C)CO)C[C@@H]1C | -0.0337% (inactive)
O=C(CCCCCCC(=O)Nc1ccccc1O)N/N=C/c1ccc(Oc2ccccc2)cc1 | 0.474% (inactive)
O=C(NO)c1ccc(C(=O)N/N=C/c2ccc(Br)cc2)cc1 | -0.637% (inactive)
CC(C)NC(=O)Nc1ccc2c(c1)C(=O)N([C@@H](C)CO)C[C@H](C)[C@H](CN(C)C(=O)NC1CCCCC1)OCCCC[C@@H](C)O2 | 0.925% (inactive)
C[C@@H]1CN([C@H](C)CO)C(=O)c2cc(NC(=O)c3ccncc3)ccc2O[C@@H](C)CCCCO[C@@H]1CN(C)CC1CC1 | -1.05% (inactive)
C[C@H]1CCCCO[C@H](CN(C)CC2CC2)[C@@H](C)CN([C@@H](C)CO)C(=O)c2cc(NC(=O)CCC(F)(F)F)ccc2O1 | -0.204% (inactive)
C[C@@H]1CCCCO[C@@H](CN(C)S(=O)(=O)c2cccs2)[C@@H](C)CN([C@@H](C)CO)C(=O)c2cc(NS(=O)(=O)c3ccc(F)cc3)ccc2O1 | 0.628% (inactive)
C[C@@H]1CCCCO[C@H](CN(C)Cc2ccc(C(F)(F)F)cc2)[C@@H](C)CN([C@@H](C)CO)C(=O)c2cc(NC(=O)c3ccncc3)ccc2O1 | -0.085% (inactive)
C[C@@H]1CCCCO[C@@H](CN(C)S(=O)(=O)c2ccc(F)cc2)[C@@H](C)CN([C@@H](C)CO)C(=O)c2cc(NC(=O)Nc3ccc4c(c3)OCO4)ccc2O1 | -0.312% (inactive)

Compound | caspase activation
C[C@H]1CN([C@@H](C)CO)C(=O)Cc2cc(NC(=O)Cn3cnnn3)ccc2O[C@H]1CN(C)CC1CC1 | -0.754% (inactive)
Cc1ccc(S(=O)(=O)N(C)C[C@H]2OCCCC[C@H](C)Oc3ccc(N(C)C)cc3C(=O)N([C@H](C)CO)C[C@@H]2C)cc1 | 0.228% (inactive)
C[C@@H]1CN([C@H](C)CO)C(=O)c2cc(NS(=O)(=O)c3ccccc3)ccc2O[C@H]1CN(C)S(=O)(=O)c1cccs1 | -0.323% (inactive)
COc1ccc(S(=O)(=O)Nc2ccc3c(c2)C(=O)N([C@H](C)CO)C[C@@H](C)[C@@H](CN(C)CC2CCCCC2)O3)cc1 | -0.24% (inactive)
CC(C)NC(=O)N(C)C[C@@H]1Oc2ccc(NC(=O)Cn3cnnn3)cc2CC(=O)N([C@H](C)CO)C[C@H]1C | 1.87% (inactive)
COc1cc(OC)c(/C=N/NC(=O)CCCCCCC(=O)Nc2ccccc2O)c(OC)c1 | -0.41% (inactive)
C[C@@H]1CCCCO[C@@H](CN(C)Cc2ccncc2)[C@@H](C)CN([C@H](C)CO)C(=O)c2cc(NS(=O)(=O)c3cccs3)ccc2O1 | -0.367% (inactive)
C[C@@H]1CN([C@H](C)CO)C(=O)Cc2cc(NC(=O)Nc3ccc4c(c3)OCO4)ccc2O[C@H]1CN(C)Cc1ccc(C(F)(F)F)cc1 | 1.47% (inactive)
COc1ccc(S(=O)(=O)N(C)C[C@@H]2OCCCC[C@H](C)Oc3ccc(NC(=O)Nc4ccccc4)cc3C(=O)N([C@@H](C)CO)C[C@H]2C)cc1 | 0.213% (inactive)
C[C@@H]1CN([C@@H](C)CO)C(=O)CCCn2nncc2CO[C@H]1CN(C)C(=O)CCCN(C)C | -0.0755% (inactive)
COc1ccc(NC(=O)Nc2ccc3c(c2)C(=O)N([C@@H](C)CO)C[C@@H](C)[C@@H](CN(C)S(=O)(=O)c2ccc(C)cc2)OCCCC[C@H](C)O3)cc1 | -0.213% (inactive)
COc1ccc(S(=O)(=O)Nc2ccc3c(c2)CC(=O)N([C@@H](C)CO)C[C@H](C)[C@@H](CN(C)Cc2ccc(C(=O)O)cc2)O3)cc1 | 1% (inactive)
C[C@H](CO)N1C[C@H](C)[C@@H](CN(C)Cc2ccc(-c3ccccc3)cc2)Oc2ccc(NC(=O)CCCN(C)C)cc2CC1=O | 0.389% (inactive)
C[C@@H]1CCCCO[C@@H](CN(C)C(=O)C2CCCCC2)[C@H](C)CN([C@H](C)CO)C(=O)c2cc(NC(=O)CCC(F)(F)F)ccc2O1 | -0.546% (inactive)
COc1ccc(S(=O)(=O)N(C)C[C@@H]2Oc3ccc(NC(=O)C4CC4)cc3CC(=O)N([C@@H](C)CO)C[C@H]2C)cc1 | -0.0568% (inactive)
C[C@@H]1CN([C@H](C)CO)C(=O)c2cc(NC(=O)NC3CCCCC3)ccc2O[C@@H](C)CCCCO[C@H]1CN(C)C(=O)Nc1ccccc1 | -0.462% (inactive)
C[C@H](CO)N1C[C@H](C)[C@@H](CN(C)Cc2ccc(C(=O)O)cc2)OCCCC[C@H](C)Oc2ccc(NC(=O)c3ccccc3)cc2C1=O | -0.0294% (inactive)
